Experimental data as given in publication PMC7541604 (Clinical cancer research : an official journal of the …, 2020).
Where “and” joins values, the source holds several entries; their conditions need not be identical. Identical values can stand only once.

Experiments:
Assay type in all cases: in vivo, human
[1] = test system: tumor epichaperome formations (epichaperome/HSP90); assay: 124I-PU-H71 PET/CT tumor imaging in cancer patients
Outline: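 Adults with solid malignancy or lymphoma received 201±12 MBq tracer IV over 1-2 min, no contrast, with SSKI thyroid blockade. PET-CT was done at 3-4 and 20-24 h post-injection, with 45-60 min emission and OSEM reconstruction (decay, attenuation, scatter corrected). The highest-SUV tumor per patient gave SUVpeak (mean voxel SUV in the 1-cm3 sphere of highest uptake, mass-normalized). Tumor:bloodpool and tumor:muscle ratios were compared at 4 vs 24 h by Wilcoxon signed-rank.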

[2] = Whole blood and plasma radioassay of tracer clearance
Outline: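 Tracer was injected IV over 1-2 min and blood drawn through a separate peripheral line at 10, 20 and 30 min and 1-2 or 3-4 h, plus 20-24 h in a subset (n=7). Whole blood and/or plasma were radioassayed by well counter. α and β half-lives came from biexponential fits, summarized as geometric mean. Plasma exposure was expressed as %ID·g·h/mL from 10 min to 4 h.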

[3] = Plasma radioHPLC analysis of tracer metabolism; settings: for Relative amount in plasma supernatant, GM: % of total activity of identified radioHPLC peaks
[4] = PET/CT tracer biodistribution in normal organs
Outline: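 Patients received 201±12 MBq tracer IV, with SSKI taken ≥2 h before and daily for two weeks. PET-CT ran skull vertex to proximal thighs at 3-4 and 20-24 h post-injection, with CT for attenuation correction and anatomic localization. Mean SUV was measured in normal organs, including aortic blood pool, humerus, axial skeleton and brain, at 4 and 24 h (n=30).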

[5] = PET-derived urinary and biliary tracer excretion
Outline: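 Serial PET, with bisacodyl 15 mg orally on three nights post-injection: at each time-point, 3D VOIs measured total activity in the urinary bladder and in the hepatobiliary tree plus bowel. Tracer lost by voiding or defecation was tracked from whole-FOV activity on decay-corrected serial scans, normalized to total activity on the initial scan immediately post-injection.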

[6] = Clinical safety monitoring incl. serum TSH; settings: microdose tracer 201±12 MBq, <25 μg IV, n=30 patients
Outline: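 Microdose tracer was given IV after seven drops SSKI orally ≥2 h pre-injection, repeated daily for two weeks. Serum TSH was measured <1 week pre-injection as baseline and again 6-12 months post-injection. Toxicity signs and symptoms were checked at each imaging time-point, and patients reported adverse symptoms over the following 30 days.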

[7] = 4 hours post-injection, across patient population
[8] = one table row per patient, PET 4 h post-injection
[9] = one table row per patient, PET 24 h post-injection
[10] = patients, IV bolus, geometric mean

## CC(C)NCCCn1c(Sc2cc3c(cc2I)OCO3)nc2c(N)ncnc21 [^124I-PU-H71]
[1]; [7]
  Tumor:bloodpool ratio of radiotracer concentrations, average/SD: 3.2± 3.0
  Tumor:bloodpool ratio of radiotracer concentrations, maximum: up to 14.4
[1]; 24 h, person, stage IV pancreatic cancer (Fig. 1)
  Tumor:bloodpool SUV ratio: 19.8
[1]; 24 hours post-injection, across patient population
  Tumor:bloodpool ratio of radiotracer concentrations, average/SD: 3.9 ± 4.4
[1]; between patients
  24-hour tumor SUV average/SD: 0.9 ± 0.8
  24-hour tumor SUV coefficient of variation: 88.9%
  24-hour tumor SUV range: 0.1-3.8
[1]; n=26 evaluable patients, PET at 24 h
  Patients in whom PU-H71-avid tumors were detected: 58%
[1]; [8]
  T:B 4 h (tumor:blood pool SUVpeak ratio): 1.8 and 3.1 and 14.4 and 6.1 and 1.5 and 1.2 and 2.2 and 2.7 and 0.9 and 5.0 and 2.5 and 4.2 and 1.6 and 1.3 and 2.9 and 2.1 and 9.6 and 1.7 and 3.6
  T:M 4 h (tumor:muscle SUV ratio): 1.8 and 6.0 and 22.0 and 5.1 and 2.1 and 1.2 and 2.8 and 1.9 and 2.4 and 5.3 and 2.0 and 1.0 and 5.4 and 4.0 and 3.3 and 5.2 and 3.0 and 3.8 and 1.5 and 7.7 and 2.7 and 4.9
  Tumor SUV 4 h (SUVpeak): 1.1 and 1.6 and 11.0 and 2.5 and 0.64 and 0.8 and 0.7 and 0.9 and 3.4 and 1.7 and 3.2 and 2.1 and 1.3 and 1.8 and 2.7 and 1.5 and 2.2 and 1.2
[1]; [9]
  T:B 24 h (tumor:blood pool SUVpeak ratio): 1.0 and 5.6 and 13.1 and 1.7 and 4.0 and 0.6 and 3.0 and 1.2 and 3.2 and 0.9 and 5.1 and 2.4 and 19.8 and 0.7 and 1.8 and 1.3 and 3.6 and 5.9 and 2.3 and 7.8 and 4.8
  T:M 24 h (tumor:muscle SUV ratio): 1.6 and 11.2 and 20.0 and 8.0 and 6.7 and 1.2 and 6.0 and 2.3 and 1.5 and 6.4 and 1.0 and 1.1 and 8.8 and 2.1 and 6.2 and 2.5 and 4.6 ^****** and 1.4 and 3.3 and 5.6 and 5.2 and 17.5 and 1.3 and 5.1
  Tumor SUV 24 h (SUVpeak): 0.3 and 0.6 and 3.8 and 0.8 and 0.4 and 0.1 and 0.2 and 1.0 and 0.7 and 1.8 and 1.1 and 1.6 and 0.5 and 1.3 and 0.9 and 2.1 and 1.5
[1]; overall
  Decrease of tumor SUV between 4 to 24 hours: 1.0±1.4 SUV units
  Decrease of tumor SUV between 4 to 24 hours, range: −25.0 to +87.5%
[1]; overall, p=0.00002
  Decrease of tumor SUV between 4 to 24 hours, mean ± SD: 50.7 ± 27.0%
[1]; person, stage IV pancreatic cancer (Fig. 1)
  Increase of tumor:bloodpool SUV ratio between 3 and 24 h: 371%
[1]; population
  Median increase in tumor:bloodpool SUV ratio from 4 to 24 hours: 4.8%
  Median increase in tumor:muscle SUV ratio from 4 to 24 hours: 20.9%
  Range of change in tumor:bloodpool SUV ratio from 4 to 24 hours: −72.1 to +371.4%
  Range of change in tumor:muscle SUV ratio from 4 to 24 hours: −63.2 to +257.1%
[1]; population, p=0.02
  Average increase in tumor:muscle SUV ratio from 4 to 24 hours: 52.0 ± 87.3%
[1]; population, p=0.9
  Average increase in tumor:bloodpool SUV ratio from 4 to 24 hours: 25.7 ± 99.9%
[2]; between patients
  Plasma AUC coefficient of variation: 36.6%
[2]; from 10 minutes to 4 hours post-injection
  Plasma radiotracer exposure: 1.7±0.6 % ID•g•h/mL
[2]; [10]
  Blood t1/2 α, GM: 7.9 min
  Blood t1/2 β, GM: 6.103 h
  Plasma t1/2 α, GM: 7.0 min
  Plasma t1/2 β, GM: 4.402 h
[3]; 10 min after tracer injection
  Relative amount in plasma supernatant, GM: 69.2%
[3]; 20 min after tracer injection
  Relative amount in plasma supernatant, GM: 51.7%
[3]; 30 min after tracer injection
  Relative amount in plasma supernatant, GM: 44.9%
[3]; 1h after tracer injection
  Relative amount in plasma supernatant, GM: 32.3%
[3]; 4h after tracer injection
  Relative amount in plasma supernatant, GM: 22.7%
[3]; plasma, p.i.
  Time by which radiotracer became predominantly radiometabolites: ≤ 1 h
[4]; PET
  Brain uptake: scant
[4]; average/SD, 24 hours post-injection
  24-hour bloodpool SUV: 0.2 ±0.1
[5]
  Urinary excretion of tracer: 29.5 ±10.9 %ID
[5]; bisacodyl given
  Hepatobiliary excretion of tracer: 45.4 ±15.8 %ID
[6]
  Adverse effects: no adverse effects
[6]; listed as PUH71 tracer
  Adverse effects: No signs or symptoms of adverse effects
